# Source: paper PMC5760267 (ChemMedChem, 2016)
# Molecular target: human immunoproteasome β5i (Homo sapiens, UniProt P20618+P28062)
# Assay: IC50 against β5i
# Assay type: biochemical
# Details: for SIapp: apparent selectivity index = IC50β5c / IC50β5i: β5i over β5c; for reduction of potency against β5i: relative to the P1-β-Ala parents PKS2251 and PKS2252, respectively
# Procedure, shortened: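 Human immunoproteasome β5i activity was read as ac-ANW-AMC hydrolysis, and constitutive β5c activity as suc-LLVY-AMC hydrolysis. IC50s were determined by a previously reported method. Apparent selectivity index = IC50β5c / IC50β5i. Data reported as mean ± SEM.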
SIapp: apparent selectivity index = IC50β5c / IC50β5i,reduction of potency against β5i,SMILES
465,,Cc1cc(C(=O)N[C@@H](CC(=O)NC(C)(C)C)C(=O)N[C@@H](C)CC(=O)NCc2cccc3ccccc23)no1 [PKS2249]
1333,,C[C@@H](CC(=O)NCc1cccc2ccccc12)NC(=O)[C@H](CC(=O)NC(C)(C)C)NC(=O)CCc1ccccc1 [PKS2251]
13600,,Cc1ccc(S(=O)(=O)N[C@@H](CC(=O)NC(C)(C)C)C(=O)N[C@@H](C)CC(=O)NCc2cccc3ccccc23)cc1 [PKS2252]
,58 fold,C[C@H](NC(=O)C[C@H](CC(=O)NC(C)(C)C)NC(=O)CCc1ccccc1)C(=O)NCc1cccc2ccccc12 [PKS2278]
2521,2.5 fold,Cc1ccc(S(=O)(=O)N[C@H](CC(=O)N[C@@H](C)C(=O)NCc2cccc3ccccc23)CC(=O)NC(C)(C)C)cc1 [PKS2279]
